Calls of active or inactive are those of the source. The calls are words filed in the database; no cut-off is given here.
Assays:
[1] = tested on: MOLT-4; assay: Antiproliferative activity against human MOLT-4 cells assessed as inhibition of cell growth incubated for 72 hrs by cell-titer glo assay; format: functional, cell-based; conditions: MOLT-4, 72 h
In short: (§1)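 Cells from ATCC or ECACC, kept in supplier-recommended medium with 1% penicillin-streptomycin at 37°C, 5% CO₂. Seeded at 10,000–30,000/cm² (adherent) or 100,000/mL (nonadherent) in medium with 10% fetal calf serum. Dosed after 24 h in duplicate with serial dilutions. Viable cells read by CellTiter-Glo 72 h later. IC50 from sigmoidal fit. At least two independent experiments.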

[2] = tested on: U-937; assay: Antiproliferative activity against human U-937 cells assessed as inhibition of cell growth incubated for 72 hrs by cell-titer glo assay; format: functional, cell-based; conditions: U-937, 72 h
[3] = Antiproliferative activity against human AML-NS8 cells assessed as inhibition of cell growth incubated for 72 hrs by cell-titer glo assay; format: functional, cell-based; conditions: AML-NS8, 72 h
In short: (§2)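 Cells seeded 10,000–30,000/cm² (adherent) or 100,000/mL (suspension) in medium with 10% fetal calf serum; after 24 h treated in duplicate with serial dilutions for 72 h. Viable cells read by CellTiter-Glo luminescence; IC50 from sigmoidal fit; at least two independent experiments.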

[4] = Antitumor activity against human Acute myeloid leukemic cell xenografted in nu/nu mouse assessed as increase in median survival time at 120 mg/kg, po administered for 2 days and measured after 5 days (reference value: 36 days); format: functional, Leukemia cell; conditions: time 2 day
[5] = biological target: Testis-specific serine/threonine-protein kinase 1 (Homo sapiens) (UniProt Q9BXA7); assay: Inhibition of 6His-tagged recombinant human full length TSSK1 expressed in baculovirus infected Sf21 cells assessed as residual activity at 0.1 uM relative to control
[6] = biological target: Protein kinase C beta type (Homo sapiens, UniProt P05771); assay: Inhibition of PKC beta (unknown origin) in presence of [gamma-33P]ATP
[7] = Cmax in nu/nu mouse at 10 mg/kg, po by LC-MS analysis; format: ADME, organism-based; conditions: in vivo
[8] = AUC in Sprague-Dawley rat at 10 mg/kg, iv by LC-MS analysis; format: ADME, organism-based; conditions: in vivo
[9] = tested on: AU565; assay: Antiproliferative activity against human AU565 cells assessed as inhibition of cell growth incubated for 72 hrs by cell-titer glo assay; format: functional, cell-based; conditions: AU565, 72 h; in short: as §2
[10] = biological target: Proto-oncogene tyrosine-protein kinase ROS (Homo sapiens, UniProt P08922); assay: Inhibition of ROS (unknown origin) in presence of [gamma-33P]ATP
[11] = tested on: EVSA-T; assay: Antiproliferative activity against human EVSA-T cells assessed as inhibition of cell growth incubated for 72 hrs by cell-titer glo assay; format: functional, cell-based; in short: as §2
[12] = tested on: A498; assay: Antiproliferative activity against human A498 cells assessed as inhibition of cell growth incubated for 72 hrs by cell-titer glo assay; format: functional, cell-based; conditions: A498, 72 h; in short: as §2
[13] = Half-life in nu/nu mouse at 10 mg/kg, iv by LC-MS analysis; format: ADME, organism-based; conditions: in vivo
[14] = tested on: SNB-19; assay: Antiproliferative activity against human SNB-19 cells assessed as inhibition of cell growth incubated for 72 hrs by cell-titer glo assay; format: functional, cell-based; conditions: SNB-19, 72 h
[15] = biological target: Ephrin type-A receptor 4 (Homo sapiens) (UniProt P54764); assay: Inhibition of N-terminal His6-tagged recombinant human EphA4 (601 to 892 residues) expressed in baculovirus infected Sf21 cells assessed as residual activity at 1 uM relative to control
[16] = Clearance in male cynomolgus monkey at 5 mg/kg, iv by LC-MS analysis; format: ADME, organism-based, Macaca fascicularis; conditions: in vivo
[17] = tested on: Caco-2; assay: Antiproliferative activity against human Caco-2 cells assessed as inhibition of cell growth incubated for 72 hrs by cell-titer glo assay; format: functional, cell-based; conditions: Caco-2, 72 h; in short: as §2
[18] = biological target: Serine/threonine-protein kinase Nek7 (Homo sapiens) (UniProt Q8TDX7); assay: Inhibition of N-terminal His6-tagged recombinant human NEK7 (2 to end residues) expressed in baculovirus infected Sf21 cells assessed as residual activity at 0.1 uM relative to control
[19] = tested on: KARPAS-299; assay: Antiproliferative activity against human KARPAS-299 cells assessed as inhibition of cell growth incubated for 72 hrs by cell-titer glo assay; format: functional, cell-based; conditions: KARPAS-299, 72 h
In short: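 Cells seeded at 10,000–30,000/cm² (adherent) or 100,000/mL (nonadherent) in medium with 10% fetal calf serum; after 24 h, treated in duplicate with serial dilutions for 72 h. Viable cell number read by CellTiter-Glo luminescence; IC50 from sigmoidal fit; at least two independent experiments.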

[20] = tested on: U2OS; assay: Induction of cell death in human U2OS cells assessed as reduced cell number at 1 uM by time lapse microscopy analysis; format: functional, cell-based; conditions: time lower […], time upper 48.0 hrs, TDE = time-dependent effect
[21] = biological target: MAP kinase-activated protein kinase 5 (Homo sapiens) (UniProt Q8IW41); assay: Inhibition of N-terminal His6-tagged recombinant human full-length PRAK expressed in baculovirus infected Sf21 cells assessed as residual activity at 0.1 uM relative to control
[22] = biological target: Mitotic checkpoint serine/threonine-protein kinase BUB1 (Homo sapiens, UniProt O43683); assay: Inhibition of BUB1 (unknown origin) in presence of [gamma-33P]ATP
[23] = tested on: HCT-116; assay: Antitumor activity against human HCT-116 cells xenografted in nu/nu mouse assessed as tumor growth inhibition at 60 mg/kg, po administered for 8 days relative to control; format: functional; conditions: HCT-116, 192 h, time 8 day, read-out: TGI
[24] = tested on: A-431; assay: Antiproliferative activity against human A-431 cells assessed as inhibition of cell growth incubated for 72 hrs by cell-titer glo assay; format: functional, cell-based; conditions: A-431, 72 h; in short: as §2
[25] = Antitumor activity against human Acute myeloid leukemic cell xenografted in nu/nu mouse assessed as increase in median survival time at 120 mg/kg, po administered for 2 days and measured after 10 days in presence of cytarabine (reference value: 34 days); conditions: time 2 day
[26] = tested on: A2780; assay: Induction of mitosis in human A2780 cells at 0.0001 to 100 uM incubated for upto 24 hrs followed by compound washout by cell titer glow assay; format: functional, cell-based; conditions: dose 0.0001-100 µM
[27] = tested on: NALM-6; assay: Antiproliferative activity against human NALM-6 cells assessed as inhibition of cell growth incubated for 72 hrs by cell-titer glo assay; format: functional, cell-based; conditions: NALM-6, 72 h; in short: as §1
[28] = tested on: A2780; assay: Induction of cell cycle arrest in human A2780 cells assessed as accumulation of cells in G2/M phase by measuring upregulated PLK1 expression incubated for 24 hrs by Western blotting analysis; format: functional, cell-based; conditions: dose 0.02-0.2 µmol/L
In short: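 A2780 ovarian carcinoma cells treated 24 h with a range of concentrations, with DMSO and nocodazole controls. 20 µg protein extract separated by SDS-PAGE and immunoblotted with chemiluminescent detection. Probed for total and phospho-Thr210 PLK1, phospho-Ser10 histone H3, phospho-Thr199 NPM and phospho-Tyr15 CDK1. Total NPM, tubulin and total CDK1 served as loading controls.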

[29] = biological target: Cytoplasmic tyrosine-protein kinase BMX (Homo sapiens) (UniProt P51813); assay: Inhibition of recombinant human Bmx assessed as residual activity at 0.1 uM relative to control
Cytoplasmic tyrosine-protein kinase BMX (Homo sapiens), sequence (P51813 whole entry): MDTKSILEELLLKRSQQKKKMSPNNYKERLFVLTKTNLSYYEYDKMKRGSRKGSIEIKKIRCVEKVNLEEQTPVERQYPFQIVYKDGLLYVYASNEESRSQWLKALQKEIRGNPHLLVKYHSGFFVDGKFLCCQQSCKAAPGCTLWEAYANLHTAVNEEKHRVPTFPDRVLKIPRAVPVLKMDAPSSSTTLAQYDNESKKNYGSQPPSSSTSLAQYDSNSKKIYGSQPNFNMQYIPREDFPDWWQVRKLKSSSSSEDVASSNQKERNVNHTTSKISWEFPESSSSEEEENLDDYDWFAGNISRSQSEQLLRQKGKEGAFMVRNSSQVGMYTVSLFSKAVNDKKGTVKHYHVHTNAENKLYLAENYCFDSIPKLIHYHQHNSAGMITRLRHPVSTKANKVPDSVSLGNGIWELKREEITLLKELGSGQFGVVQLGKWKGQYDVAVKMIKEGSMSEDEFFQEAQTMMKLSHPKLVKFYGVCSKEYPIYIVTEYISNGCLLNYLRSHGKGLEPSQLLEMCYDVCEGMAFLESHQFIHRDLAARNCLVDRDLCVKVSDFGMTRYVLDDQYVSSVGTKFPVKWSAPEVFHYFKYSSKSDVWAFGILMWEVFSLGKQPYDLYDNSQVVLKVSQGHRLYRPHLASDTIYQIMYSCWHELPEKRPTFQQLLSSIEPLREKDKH

Serine/threonine-protein kinase Nek7 (Homo sapiens), sequence (Q8TDX7 whole entry, looked up): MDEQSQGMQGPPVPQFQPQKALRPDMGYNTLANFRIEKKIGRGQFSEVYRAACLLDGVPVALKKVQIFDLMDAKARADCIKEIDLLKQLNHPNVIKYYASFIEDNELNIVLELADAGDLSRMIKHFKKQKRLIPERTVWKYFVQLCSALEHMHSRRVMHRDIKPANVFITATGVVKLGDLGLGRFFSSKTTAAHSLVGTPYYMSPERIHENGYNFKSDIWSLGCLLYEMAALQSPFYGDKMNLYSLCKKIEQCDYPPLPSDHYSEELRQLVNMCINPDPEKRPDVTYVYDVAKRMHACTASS
Proto-oncogene tyrosine-protein kinase ROS, sequence (P08922 whole entry): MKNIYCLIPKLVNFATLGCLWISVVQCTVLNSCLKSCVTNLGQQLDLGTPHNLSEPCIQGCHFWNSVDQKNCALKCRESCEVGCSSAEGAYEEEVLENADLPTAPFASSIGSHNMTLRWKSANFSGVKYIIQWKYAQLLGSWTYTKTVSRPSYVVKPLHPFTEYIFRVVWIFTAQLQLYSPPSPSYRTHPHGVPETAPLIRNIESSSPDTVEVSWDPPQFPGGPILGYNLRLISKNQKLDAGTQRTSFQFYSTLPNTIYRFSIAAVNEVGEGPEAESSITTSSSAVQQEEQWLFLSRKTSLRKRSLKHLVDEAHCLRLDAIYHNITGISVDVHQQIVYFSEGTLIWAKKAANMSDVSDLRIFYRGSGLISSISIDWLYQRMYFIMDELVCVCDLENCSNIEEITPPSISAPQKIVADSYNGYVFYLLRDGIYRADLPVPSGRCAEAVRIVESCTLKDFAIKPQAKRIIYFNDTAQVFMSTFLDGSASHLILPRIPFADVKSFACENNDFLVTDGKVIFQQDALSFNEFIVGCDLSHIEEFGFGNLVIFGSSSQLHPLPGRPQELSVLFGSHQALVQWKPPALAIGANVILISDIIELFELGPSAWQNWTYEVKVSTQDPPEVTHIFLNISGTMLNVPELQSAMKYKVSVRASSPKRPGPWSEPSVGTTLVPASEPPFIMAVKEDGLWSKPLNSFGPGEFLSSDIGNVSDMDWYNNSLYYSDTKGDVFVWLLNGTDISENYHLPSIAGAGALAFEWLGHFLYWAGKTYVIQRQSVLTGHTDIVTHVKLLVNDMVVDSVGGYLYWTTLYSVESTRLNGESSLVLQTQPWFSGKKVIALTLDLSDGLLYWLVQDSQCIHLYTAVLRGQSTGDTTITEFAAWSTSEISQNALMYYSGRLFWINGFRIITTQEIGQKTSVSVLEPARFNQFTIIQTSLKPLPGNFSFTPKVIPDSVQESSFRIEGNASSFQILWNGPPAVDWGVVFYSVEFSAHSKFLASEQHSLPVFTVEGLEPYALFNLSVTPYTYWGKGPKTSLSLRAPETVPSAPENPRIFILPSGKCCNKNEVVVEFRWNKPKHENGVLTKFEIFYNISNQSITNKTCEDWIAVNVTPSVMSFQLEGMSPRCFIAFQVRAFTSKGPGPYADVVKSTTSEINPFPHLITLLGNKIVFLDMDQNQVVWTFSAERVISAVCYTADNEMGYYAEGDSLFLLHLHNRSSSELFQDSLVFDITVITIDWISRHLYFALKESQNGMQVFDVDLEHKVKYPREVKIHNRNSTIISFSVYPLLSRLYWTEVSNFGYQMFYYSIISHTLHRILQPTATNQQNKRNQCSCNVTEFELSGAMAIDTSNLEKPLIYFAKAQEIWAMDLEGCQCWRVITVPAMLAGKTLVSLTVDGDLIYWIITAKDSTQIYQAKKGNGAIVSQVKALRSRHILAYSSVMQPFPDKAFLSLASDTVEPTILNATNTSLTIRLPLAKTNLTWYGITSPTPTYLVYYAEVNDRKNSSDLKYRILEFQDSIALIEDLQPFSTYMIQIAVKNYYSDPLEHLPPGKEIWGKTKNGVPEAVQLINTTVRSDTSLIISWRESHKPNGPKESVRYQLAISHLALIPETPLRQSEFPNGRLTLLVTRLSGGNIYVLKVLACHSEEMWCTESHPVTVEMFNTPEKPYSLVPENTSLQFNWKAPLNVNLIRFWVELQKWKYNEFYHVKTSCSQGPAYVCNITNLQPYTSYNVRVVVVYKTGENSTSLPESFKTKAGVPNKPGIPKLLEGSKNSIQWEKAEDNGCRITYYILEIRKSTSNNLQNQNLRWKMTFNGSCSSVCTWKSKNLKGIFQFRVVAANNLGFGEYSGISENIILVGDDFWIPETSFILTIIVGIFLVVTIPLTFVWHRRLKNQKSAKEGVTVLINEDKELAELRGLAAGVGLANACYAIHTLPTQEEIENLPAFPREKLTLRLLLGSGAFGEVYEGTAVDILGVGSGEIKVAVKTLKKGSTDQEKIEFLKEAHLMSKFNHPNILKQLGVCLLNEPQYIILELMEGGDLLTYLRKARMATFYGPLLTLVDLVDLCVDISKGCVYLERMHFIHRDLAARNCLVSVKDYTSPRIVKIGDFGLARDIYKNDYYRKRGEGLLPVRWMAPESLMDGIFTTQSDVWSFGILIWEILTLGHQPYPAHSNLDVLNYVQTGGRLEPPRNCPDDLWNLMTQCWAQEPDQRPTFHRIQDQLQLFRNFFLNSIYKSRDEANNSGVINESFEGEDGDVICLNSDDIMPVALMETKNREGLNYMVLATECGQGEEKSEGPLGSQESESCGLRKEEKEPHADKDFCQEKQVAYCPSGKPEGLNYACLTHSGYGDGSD
Testis-specific serine/threonine-protein kinase 1 (Homo sapiens), sequence (Q9BXA7 whole entry): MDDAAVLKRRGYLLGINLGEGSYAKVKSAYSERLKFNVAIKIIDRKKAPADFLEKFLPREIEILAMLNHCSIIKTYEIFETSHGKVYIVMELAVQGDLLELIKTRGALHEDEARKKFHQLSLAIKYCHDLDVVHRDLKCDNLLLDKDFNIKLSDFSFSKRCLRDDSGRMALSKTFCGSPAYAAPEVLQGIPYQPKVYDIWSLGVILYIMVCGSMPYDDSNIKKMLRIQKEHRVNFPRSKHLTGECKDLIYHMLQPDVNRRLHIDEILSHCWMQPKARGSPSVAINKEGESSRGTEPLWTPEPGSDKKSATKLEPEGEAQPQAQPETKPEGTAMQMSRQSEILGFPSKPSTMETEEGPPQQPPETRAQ
Mitotic checkpoint serine/threonine-protein kinase BUB1, sequence (O43683 whole entry): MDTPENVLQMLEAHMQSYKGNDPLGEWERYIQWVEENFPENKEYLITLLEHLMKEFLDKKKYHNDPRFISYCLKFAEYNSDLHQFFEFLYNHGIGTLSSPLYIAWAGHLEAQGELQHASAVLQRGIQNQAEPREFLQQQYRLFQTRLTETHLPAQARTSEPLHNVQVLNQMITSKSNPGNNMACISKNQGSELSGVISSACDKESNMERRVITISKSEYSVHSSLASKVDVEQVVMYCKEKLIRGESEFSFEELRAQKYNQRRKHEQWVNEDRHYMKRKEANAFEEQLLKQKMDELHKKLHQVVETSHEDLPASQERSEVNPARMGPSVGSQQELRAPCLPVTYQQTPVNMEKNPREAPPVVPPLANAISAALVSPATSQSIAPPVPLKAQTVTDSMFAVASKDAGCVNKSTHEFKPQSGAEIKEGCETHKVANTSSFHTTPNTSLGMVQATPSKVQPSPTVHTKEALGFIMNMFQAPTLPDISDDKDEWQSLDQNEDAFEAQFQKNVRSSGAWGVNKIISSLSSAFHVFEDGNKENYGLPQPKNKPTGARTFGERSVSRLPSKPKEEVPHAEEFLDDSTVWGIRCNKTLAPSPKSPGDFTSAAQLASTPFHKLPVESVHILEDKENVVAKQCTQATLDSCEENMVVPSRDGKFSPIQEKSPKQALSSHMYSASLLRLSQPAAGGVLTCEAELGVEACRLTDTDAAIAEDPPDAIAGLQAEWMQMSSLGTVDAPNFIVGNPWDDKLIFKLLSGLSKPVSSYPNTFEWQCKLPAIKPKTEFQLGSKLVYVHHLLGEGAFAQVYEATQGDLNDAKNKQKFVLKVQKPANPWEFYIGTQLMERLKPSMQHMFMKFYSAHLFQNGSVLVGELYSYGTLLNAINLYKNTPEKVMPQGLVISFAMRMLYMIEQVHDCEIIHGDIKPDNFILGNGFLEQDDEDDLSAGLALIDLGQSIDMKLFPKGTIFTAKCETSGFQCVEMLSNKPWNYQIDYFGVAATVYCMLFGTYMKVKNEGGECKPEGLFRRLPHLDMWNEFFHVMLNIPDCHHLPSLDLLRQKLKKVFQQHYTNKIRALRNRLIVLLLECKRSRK

SMILES: CN1CCN(c2ccc(OC(F)(F)F)c(Nc3ncc4c(n3)-c3c(c(C(N)=O)nn3CCO)CC4)c2)CC1 [ONVANSERTIB]
- IC50 [1]: 0.045 µM
- IC50 [2]: 0.041 µM
- IC50 [3]: 0.036 µM
- Time [4]: 50 days
- Activity [5]: 67%
- IC50 [6]: > 10 µM
- Cmax [7]: 0.6 µM
- AUC [8]: 13.8 µM·h
- IC50 [9]: 0.011 µM
- IC50 [10]: > 10 µM
- IC50 [11]: 0.041 µM
- IC50 [12]: 1.07 µM
- half-life [13]: 54 min
- IC50 [14]: 0.224 µM
- Activity [15]: 80%
- clearance [16]: 0.672 L/h/kg
- IC50 [17]: 4.76 µM
- Activity [18]: 123%
- IC50 [19]: 0.053 µM
- Activity [20]: Tde
- Activity [21]: 126%
- IC50 [22]: > 10 µM
- inhibition in vivo at 60 mg/kg [23]: 79%
- IC50 [24]: 0.059 µM
- Time [25]: 79 days
- Activity [26]: Active
- IC50 [27]: 0.061 µM
- Activity [28]: Dose-Dependent Effect
- Activity [29]: 83%

Source: ChEMBL document CHEMBL5678806, “NMS-P937, an orally available, specific small-molecule polo-like kinase 1 inhibitor with antitumor activity in solid and hematologic malignancies” (Mol Cancer Ther, 2012)
